This is an account of results in ChEMBL document CHEMBL1833880, “Biologically active arborinane-type triterpenoids and anthraquinones from Rubia yunnanensis” (J Nat Prod, 2011).

In brackets after ≈: the same amount, converted by molar mass. Activity calls are given as the source filed them. The calls are words filed in the database; no cut-off is given here.

In experiment [1] the test system is A549. The experiment in a line: Cytotoxicity against human A549 cells at >10 uM after 48 hrs by SRB assay. In kind it is functional, cell-based. A general note: In SRB staining, fixed cells bind dye roughly in proportion to their protein.
Experiment [2] deals with HeLa. The experiment in a line: Cytotoxicity against human HeLa cells after 48 hrs by SRB assay. It counts as functional, cell-based. In short, it runs like this:
(§1)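 Cells plated 24 h, then exposed to serial dilutions up to 20 μg/mL for 48 h at 37 °C in 5% CO2. They were fixed with cold 50% TCA for 1 h at 4 °C, stained with 0.4% SRB in 1% acetic acid for 15 min, and the bound dye was dissolved in 10 mM Tris base. Absorbance was read at 560 nm. IC50 was taken from triplicate tests.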

Experiment [3] relates to SMMC-7721. The experiment in a line: Cytotoxicity against human SMMC7721 cells at >10 uM after 48 hrs by SRB assay. In kind it is functional, cell-based.
Experiment [4] has as its system HeLa. The experiment can be described thus: Cytotoxicity against human HeLa cells at >10 uM after 48 hrs by SRB assay. In kind it is functional, cell-based.
Experiment [5] has as its system SMMC-7721. The experiment in a line: Cytotoxicity against human SMMC7721 cells after 48 hrs by SRB assay. It counts as functional, cell-based. The following applies: SMMC-7721, 48 h. In short, it runs like this:
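Cells seeded 24 h, then exposed to serial dilutions (top concentration 20 μg/mL) for 48 h at 37 °C, 5% CO2. Fixed with ice-cold 50% TCA at 4 °C for 1 h, stained 15 min with 0.4% SRB in 1% acetic acid, dye solubilized in 10 mM Tris base, absorbance at 560 nm. Triplicate; IC50 reported. Paclitaxel and camptothecin as positive controls.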

For a further experiment, the system named is Staphylococcus aureus. The experiment in a line: Antibacterial activity against Staphylococcus aureus CGMCC1.2465 after 24 hrs by turbidimetric method. The following applies: for MIC50: CGMCC1.2465, 24 h. It counts as functional. In short, it runs like this: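 Inoculum was adjusted by OD620 to McFarland 0.5 and diluted to 1 × 10^6 cfu/mL. It was exposed to serial dilutions up to 25 μg/mL in Mueller-Hinton broth at 37 °C for 24 h, and absorbance was read at 620 nm. MIC50 was taken from triplicate tests. Ampicillin was the reference.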

Another experiment has as its system Candida albicans. The experiment can be described thus: microbe, parasite or virus in culture. The following applies: CGMCC 2.2086, 24 h. In kind it is functional.
Experiment [6] has as its system A549. The experiment can be described thus: Cytotoxicity against human A549 cells after 48 hrs by SRB assay. The following applies: A549, 48 h. In kind it is functional, cell-based. In short, it runs like this: as §1

Broadly, the IC50 is the concentration needed to halve the response being measured. Read a low IC50 as greater potency in that assay. On to `CC(=O)OC[C@H]1O[C@@H](Oc2cc3c(c(O)c2C)C(=O)c2ccc(O)cc2C3=O)[C@H](O[C@@H]2O[C@@H](C)[C@H](O)[C@@H](O)[C@H]2O)[C@@H](O)[C@@H]1O`, for which the result in the experiment on A549 [1] and in the experiment on SMMC-7721 [3] was inactive. Besides, the IC50 with HeLa [2] stood at 4.2 µM.
For `COC1=CC(=O)c2ccccc2C1=O` [2-Methoxy-1,4-naphthoquinone], the outcome in the experiment on A549 [1], in the experiment on HeLa [4] and with Staphylococcus aureus was inactive. In the experiment with SMMC-7721 [5], 4.3 µM corresponded to half-maximal inhibition (IC50). In addition, the MIC50 against Candida albicans was found to be 16 µM (≈ 3.01 µg/mL).
For the compound `O=C1c2ccccc2C(=O)c2cc(CO)c(O)cc21`, the outcome with A549 [1] and in the experiment on SMMC-7721 [3] was inactive. The compound further returned an IC50 in the experiment on HeLa [2] of 3 µM.
Compound `CC1(C)S[C@@H]2[C@H](NC(=O)[C@H](N)c3ccccc3)C(=O)N2[C@H]1C(=O)O` [AMPICILLIN] yielded an MIC50 in the experiment on Staphylococcus aureus of 0.1 µM (≈ 0.0349 µg/mL).
In the case of `CC(C)[C@@H]1C[C@@H](O)[C@H]2[C@@]1(C)CC[C@@]1(C)C3=CC[C@H]4C(C)(C)[C@@H](O)CC[C@]4(C)C3=CC[C@]21C` [RUBIYUNNANOL A], the IC50 was 9.8 µM in the experiment on A549 [6] and more than 10 µM in the experiment on HeLa [4]. In the experiment on SMMC-7721 [3], the result was inactive.
Take `CC(=O)O[C@@H]1C[C@@H](C(C)C)[C@]2(CO)CC[C@@]3(C)[C@H]4C(=CC[C@]3(C)[C@@H]12)[C@@]1(C)CC[C@H](O)C(C)(C)[C@@H]1C[C@@H]4O` [RUBIARBONOL G]: the IC50 was 7 µM in the experiment with A549 [6] and 2.2 µM with HeLa [2]. Also, the outcome in the experiment with SMMC-7721 [3] was inactive. Also, the MIC50 in the experiment on Staphylococcus aureus is more than 25 µM; against Candida albicans it was 10.8 µM (≈ 5.58 µg/mL).
On to `CC(=O)O[C@@H]1C[C@@H](C(C)C)[C@]2(CO)CC[C@@]3(C)[C@H]4C(=CC[C@]3(C)[C@@H]12)[C@@]1(C)C=CC(=O)C(C)(C)[C@@H]1C[C@@H]4O`, for which the outcome in the experiment with A549 [1] and in the experiment with SMMC-7721 [3] was inactive. In addition, the IC50 in the experiment with HeLa [2] turned out to be 7.9 µM.
Consider `Clc1ccc(COC(Cn2ccnc2)c2ccc(Cl)cc2Cl)c(Cl)c1` (stereo not drawn) [MICONAZOLE NITRATE], for which the MIC50 in the experiment with Candida albicans came to 0.9 µM.
In the experiment on HeLa [2], `CC(=O)O[C@H]1C(=O)[C@@]2(C)[C@H]([C@H](OC(=O)c3ccccc3)[C@]3(O)C[C@H](OC(=O)[C@H](O)[C@@H](NC(=O)c4ccccc4)c4ccccc4)C(C)=C1C3(C)C)[C@]1(OC(C)=O)CO[C@@H]1C[C@@H]2O` [PACLITAXEL] displayed an IC50 of 0.6 µM.
In the experiment on Staphylococcus aureus, `Cc1c(O)cc2c(c1O)C(=O)c1ccc(O)cc1C2=O` showed an MIC50 of 21.5 µM (≈ 5.81 µg/mL).
In the case of `CC(C)[C@@H]1CC=C2[C@@]1(C)CC[C@@]1(C)[C@H]3C(=CC[C@]21C)[C@@]1(C)CC[C@H](O)C(C)(C)[C@@H]1C[C@@H]3O` [RUBIYUNNANOL B], the results for the IC50 in the experiment with A549 [6] and in the experiment with HeLa [2] were 8.2 µM and 5.3 µM, respectively. Further, the outcome in the experiment with SMMC-7721 [3] was inactive.
Consider `CC(=O)OC[C@@]12CC[C@@]3(C)[C@H]4C(=CC[C@]3(C)[C@H]1[C@H](O)C[C@H]2C(C)C)[C@@]1(C)CC[C@H](O[C@@H]2O[C@H](CO[C@@H]3O[C@H](CO)[C@@H](O)[C@H](O)[C@H]3O)[C@@H](O)[C@H](O)[C@H]2O)C(C)(C)[C@@H]1C[C@@H]4O`, for which the outcome with A549 [1] and in the experiment with SMMC-7721 [3] was inactive. In the experiment with HeLa [2], this compound showed an IC50 of 2.2 µM.
Compound `CC[C@@]1(O)C(=O)OCc2c1cc1n(c2=O)Cc2cc3ccccc3nc2-1` [CAMPTOTHECIN] registered an IC50 in the experiment on SMMC-7721 [5] of 0.003 µM. In other words, the single-digit nanomolar range.
